Experimental data as given in ChEMBL document CHEMBL2440086 (Bioorg Med Chem, 2013).

Tests used:
SK-OV-3 = assay: Cytotoxicity against human SKOV3 cells after 48 hrs by SRB assay; format: functional; conditions: SK-OV-3, 48 h
Summary of the method: (§1)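 Cells in 5% FBS/RPMI1640 with 1% gentamicin, plated and grown 24 h, then given serial compound dilutions for 48 h. Fixed with trichloroacetic acid, stained with sulforhodamine B, read by optical density.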

[1] = Inhibition of bovine brain tubulin polymerization after 20 mins by turbidimetric analysis; design: species or system Bos taurus
Summary of the method: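 Bovine brain tubulin 10 µM (1 mg/mL) in 0.8 M monosodium glutamate pH 6.6, 4% DMSO, with varying compound, preincubated 15 min at 30 °C. Chilled, GTP added to 0.4 mM, then temperature jumped 0→30 °C. Turbidity followed at 350 nm for 30 min.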

Tubulin (Homo sapiens) [2] = target: T1, Tubulin (Homo sapiens) (UniProt P68371+Q9H4B7+P0DPH7+P68366+Q13509+Q71U36+P04350+Q3ZCM7+P07437+P68363+Q9BQE3+Q6PEY2+Q13885+Q9BVA1+Q9BUF5); assay: Displacement of [3H]colchicine from tubulin (unknown origin) at 1 uM after 10 mins by scintillation counting analysis; format: protein-complex assay
Summary of the method: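 Tubulin 1.0 µM incubated 10 min at 37 °C with 5.0 µM [3H]colchicine, 5% (v/v) DMSO and inhibitor at 1.0 µM, in 1.0 M monosodium glutamate pH 6.6, 0.5 mg/mL BSA, 0.1 M glucose-1-phosphate, 1.0 mM MgCl2, 1.0 mM GTP. Stopped with ice-cold water, DEAE-cellulose filter stacks, scintillation counting next day; percent inhibition versus no-inhibitor control.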

DU-145 = assay: Cytotoxicity against human DU145 cells after 48 hrs by SRB assay; format: functional; conditions: DU-145, 48 h; summary of the method: as §1
NCI-H460 = assay: Cytotoxicity against human NCI-H460 cells after 48 hrs by SRB assay; format: functional; conditions: NCI-H460, 48 h; summary of the method: as §1
Tubulin (Homo sapiens) [3] = target: T1, Tubulin (Homo sapiens); assay: Displacement of [3H]colchicine from tubulin (unknown origin) at 5 uM after 10 mins by scintillation counting analysis; format: protein-complex assay
Summary of the method: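 Mixtures: 1.0 µM tubulin, 5.0 µM [3H]colchicine, 5% DMSO, inhibitor 5.0 µM, with 1.0 M monosodium glutamate pH 6.6, 0.5 mg/mL BSA, 0.1 M glucose-1-phosphate, 1.0 mM MgCl2, 1.0 mM GTP. 10 min at 37 °C, stopped with ice-cold water, filtered on DEAE-cellulose, scintillation counted. Percent inhibition versus no-inhibitor control.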

IC50 [1] [µM]	inhibition (Tubulin (Homo sapiens) [3]) [%]	Compound	GI50 (SK-OV-3) [µM]	inhibition (Tubulin (Homo sapiens) [2]) [%]	GI50 (DU-145) [µM]	GI50 (NCI-H460) [µM]
		COc1ccc(/C=C\c2cc(OC)c(OC)c(OC)c2)cc1O [COMBRETASTATIN A4]	0.00533		0.00484	0.00449
19	21	COc1ccc2c(C(=O)c3cccc([N+](=O)[O-])c3)c(-c3ccc(OC)c(O)c3)[nH]c2c1	2.65		7.11	15.7
3.1	26	COc1ccc2c(C(=O)c3cc(C(F)(F)F)cc(C(F)(F)F)c3)c(-c3ccc(OC)c(O)c3)[nH]c2c1	1.45		3.01	2.86
3.7	19	COc1ccc2c(C(=O)c3cccc(OC(F)(F)F)c3)c(-c3ccc(OC)c(O)c3)[nH]c2c1	0.283		2.99	3.57
> 20		COc1ccc2c(C(=O)c3ccc(OC(F)(F)F)cc3)c(-c3ccc(OC)c(O)c3)[nH]c2c1	3.05		3.21	2.35
7.5	26	COc1ccc2c(C(=O)c3cc(F)c(F)c(F)c3)c(-c3ccc(OC)c(O)c3)[nH]c2c1	19.8		10	5.54
> 20		COc1ccc2c(C(=O)c3ccc(F)cc3)c(-c3ccc(OC)c(O)c3)[nH]c2c1	15		10	49.6
> 20		COc1ccc2c(C(=O)c3ccc([N+](=O)[O-])cc3)c(-c3ccc(OC)c(O)c3)[nH]c2c1	21.1		8.16	16.8
> 20		COc1ccc(-c2[nH]c3cc(O)ccc3c2C(=O)c2cc(OC)c(OC)c(OC)c2)cc1O	2.17		3.4	2.91

Compound	IC50 [1] [µM]	inhibition (Tubulin (Homo sapiens) [3]) [%]	GI50 (SK-OV-3) [µM]	inhibition (Tubulin (Homo sapiens) [2]) [%]	GI50 (DU-145) [µM]	GI50 (NCI-H460) [µM]
COc1ccc(-c2[nH]c3c(OC)c(OC)ccc3c2C(=O)c2cc(OC)c(OC)c(OC)c2)cc1O	1.1	67	0.0119	31	0.0181	0.992
COc1ccc(-c2[nH]c3c(O)c(OC)ccc3c2C(=O)c2cc(OC)c(OC)c(OC)c2)cc1	1	85	0.264	51	0.309	0.177
COc1ccc(-c2[nH]c3cc(OC)c(OC)c(OC)c3c2C(=O)c2cc(OC)c(OC)c(OC)c2)cc1O	> 20		25.1		28.3	41.8
COc1ccc2c(C(=O)c3cc([N+](=O)[O-])cc([N+](=O)[O-])c3)c(-c3ccc(OC)c(O)c3)[nH]c2c1	> 20		4.35		5.52	4.08
